Source: ChEMBL document CHEMBL5329156, “Discovery and development of novel substituted monohydrazides as potent antifungal agents” (RSC Med Chem, 2023)
In brackets after ≈: the same amount, converted by molar mass. Activity calls are given as the source filed them. The calls are words filed in the database; no cut-off is given here.

Key:
[1] = tested on: Aspergillus fumigatus; assay: Antifungal activity against Aspergillus fumigatus NRRL 163 assessed as fungal growth inhibition by double dilution method; format: functional
[2] = tested on: Pichia kudriavzevii; assay: Antifungal activity against Pichia kudriavzevii AR Bank # 397 assessed as fungal growth inhibition by double dilution method; format: functional
How it was run: (§1)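 Broth microdilution after CLSI M27-A3/M38-A2 with minor changes. Single colony grown overnight in YPD at 35 °C, 200 rpm. Compound final range 0.06-31.3 µg/mL; incubated 48 h at 35 °C.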

[3] = tested on: J774.A1; assay: Cytotoxicity against J774A.1 cells assessed as reduction in cell viability at 31.3 microg/ml; format: toxicity, cell-based; settings: mouse, dose 31.3 µg/ml
How it was run: (§2)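 Cells in DMEM with 10% FBS and 1% Pen/Strep, seeded at 10,000 cells/well and held overnight at 37 °C, 5% CO2. Compounds added at final 31.3-0.12 µg/mL (0.05% DMSO vehicle) for 24 h. Resazurin then added for 6 h; fluorescence read at ex 560/em 590. Triton X-100 1% as positive control; values normalized to vehicle. Run in quadruplicate.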

[4] = tested on: HEK293; assay: Cytotoxicity against human HEK-293 cells assessed as reduction in cell viability at 31.3 microg/ml; format: toxicity, cell-based; settings: dose 31.3 µg/ml; how it was run: as §2
[5] = tested on: Candida albicans; assay: Antifungal activity against Candida albicans ATCC 64124 assessed as fungal growth inhibition by double dilution method; format: functional
How it was run: (§3)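 Broth microdilution after CLSI M27-A3/M38-A2 with minor modifications. A single colony was grown overnight in YPD at 35 °C with shaking at 200 rpm. Cells were mixed 1:1 with compound (final 0.06-31.3 µg/mL, from DMSO stocks) and incubated 48 h at 35 °C.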

[6] = tested on: Aspergillus fumigatus; assay: Antifungal activity against Aspergillus fumigatus NRRL 5109 assessed as fungal growth inhibition by double dilution method; format: functional
[7] = tested on: Kodamaea ohmeri; assay: Antifungal activity against Kodamaea ohmeri AR Bank # 396 assessed as fungal growth inhibition by double dilution method; format: functional; how it was run: as §1
[8] = tested on: Nakaseomyces glabratus; assay: Antifungal activity against Candida glabrata ATCC 22019 assessed as fungal growth inhibition by double dilution method; format: functional; how it was run: as §1
[9] = tested on: [Candida] auris; assay: Antifungal activity against Candida auris AR Bank # 383 assessed as fungal growth inhibition by double dilution method; format: functional; settings: Candidozyma auris; how it was run: as §1
[10] = tested on: [Candida] auris; assay: Antifungal activity against Candida auris AR Bank # 382 assessed as fungal growth inhibition by double dilution method; format: functional; settings: Candidozyma auris; how it was run: as §1
[11] = tested on: [Candida] auris; assay: Antifungal activity against Candida auris AR Bank # 387 assessed as fungal growth inhibition by double dilution method; format: functional; settings: Candidozyma auris; how it was run: as §1
[12] = tested on: Candida albicans; assay: Antifungal activity against Candida albicans ATCC 10231 assessed as fungal growth inhibition by double dilution method; format: functional; how it was run: as §1
[13] = tested on: [Candida] auris; assay: Antifungal activity against Candida auris AR Bank # 0390 assessed as fungal growth inhibition by double dilution method; format: functional; settings: Candidozyma auris; how it was run: as §1
[14] = tested on: Aspergillus flavus; assay: Antifungal activity against Aspergillus flavus ATCC MYA-3631 assessed as fungal growth inhibition by double dilution method; format: functional
[15] = tested on: [Candida] auris; assay: Antifungal activity against Candida auris AR Bank # 0384 assessed as fungal growth inhibition by double dilution method; format: functional; settings: Candidozyma auris; how it was run: as §1
[16] = tested on: Saccharomyces cerevisiae; assay: Antifungal activity against Saccharomyces cerevisiae AR Bank # 399 assessed as fungal growth inhibition by double dilution method; format: functional; how it was run: as §1
[17] = tested on: Candida albicans; assay: Antifungal activity against itraconazole/fluconazole susceptible Candida albicans ATCC MYA-2310 assessed as fungal growth inhibition by double dilution method; format: functional; how it was run: as §3
[18] = tested on: Nakaseomyces glabratus; assay: Antifungal activity against Candida glabrata ATCC 2001 assessed as fungal growth inhibition by double dilution method; format: functional; how it was run: as §1
[19] = tested on: Candida albicans; assay: Antifungal activity against itraconazole/fluconazole resistant Candida albicans ATCC 90819 assessed as fungal growth inhibition by double dilution method; format: functional; how it was run: as §3
[20] = tested on: Candida albicans; assay: Antifungal activity against itraconazole/fluconazole susceptible Candida albicans ATCC MYA-2876 assessed as fungal growth inhibition by double dilution method; format: functional; how it was run: as §3
[21] = tested on: Candida albicans; assay: Antifungal activity against itraconazole/fluconazole resistant Candida albicans ATCC MYA-1237 assessed as fungal growth inhibition by double dilution method; format: functional; how it was run: as §3
[22] = tested on: Candida duobushaemulonii; assay: Antifungal activity against Candida duobushaemulonii AR Bank # 391 assessed as fungal growth inhibition by double dilution method; format: functional; settings: Candidozyma duobushaemuli; how it was run: as §1
[23] = tested on: [Candida] haemuloni; assay: Antifungal activity against Candida haemulonii AR Bank # 395 assessed as fungal growth inhibition by double dilution method; format: functional; settings: Candidozyma haemuli; how it was run: as §1
[24] = tested on: Candida albicans; assay: Antifungal activity against itraconazole/fluconazole resistant Candida albicans ATCC MYA-1003 assessed as fungal growth inhibition by double dilution method; format: functional; how it was run: as §3
[25] = tested on: [Candida] haemuloni; assay: Antifungal activity against Candida haemulonii AR Bank # 393 assessed as fungal growth inhibition by double dilution method; format: functional; settings: Candidozyma haemuli; how it was run: as §1
[26] = tested on: Candida albicans; assay: Antibiofilm activity against Candida albicans ATCC 10231 assessed as reduction in biofilm production at 1.96 to 3.9 microg/ml by biofilm formation assay; format: functional, organism-based; settings: dose 1.96-3.9 µg/ml
[27] = tested on: Aspergillus terreus; assay: Antifungal activity against Aspergillus terreus ATCC MYA-3633 assessed as fungal growth inhibition by double dilution method; format: functional
[28] = tested on: Saccharomyces cerevisiae; assay: Antifungal activity against Saccharomyces cerevisiae AR Bank # 400 assessed as fungal growth inhibition by double dilution method; format: functional; how it was run: as §1
[29] = tested on: Candida duobushaemulonii; assay: Antifungal activity against Candida duobushaemulonii AR Bank # 392 assessed as fungal growth inhibition by double dilution method; format: functional; settings: Candidozyma duobushaemuli; how it was run: as §1
[30] = tested on: [Candida] auris; assay: Antifungal activity against Candida auris AR Bank # 388 assessed as fungal growth inhibition by double dilution method; format: functional; settings: Candidozyma auris; how it was run: as §1
[31] = tested on: [Candida] auris; assay: Antifungal activity against Candida auris AR Bank # 385 assessed as fungal growth inhibition by double dilution method; format: functional; settings: Candidozyma auris; how it was run: as §1
[32] = tested on: Aspergillus fumigatus; assay: Antifungal activity against Aspergillus fumigatus NRRL 6113 assessed as fungal growth inhibition by double dilution method; format: functional
[33] = tested on: [Candida] auris; assay: Antifungal activity against Candida auris AR Bank # 390 assessed as fungal growth inhibition by double dilution method; format: functional; settings: Candidozyma auris; how it was run: as §1
[34] = tested on: [Candida] auris; assay: Antifungal activity against Candida auris AR Bank # 384 assessed as fungal growth inhibition by double dilution method; format: functional; settings: Candidozyma auris; how it was run: as §1
[35] = tested on: Aspergillus nidulans; assay: Antifungal activity against Aspergillus nidulans ATCC 38163 assessed as fungal growth inhibition by double dilution method; format: functional
[36] = tested on: Candida duobushaemulonii; assay: Antifungal activity against Candida duobushaemulonii AR Bank # 394 assessed as fungal growth inhibition by double dilution method; format: functional; settings: Candidozyma duobushaemuli; how it was run: as §1
[37] = tested on: [Candida] auris; assay: Antifungal activity against Candida auris AR Bank # 381 assessed as fungal growth inhibition by double dilution method; format: functional; settings: Candidozyma auris; how it was run: as §1
[38] = tested on: [Candida] auris; assay: Antifungal activity against Candida auris AR Bank # 389 assessed as fungal growth inhibition by double dilution method; format: functional; settings: Candidozyma auris; how it was run: as §1
[39] = tested on: [Candida] auris; assay: Antifungal activity against Candida auris AR Bank # 386 assessed as fungal growth inhibition by double dilution method; format: functional; settings: Candidozyma auris; how it was run: as §1
[40] = tested on: HepG2; assay: Cytotoxicity against human HepG2 cells assessed as reduction in cell viability upto 31.3 microg/ml; format: toxicity, cell-based; settings: dose < 31.3 µg/ml; how it was run: as §2
[41] = tested on: Clavispora lusitaniae; assay: Antifungal activity against Clavispora lusitaniae AR Bank # 398 assessed as fungal growth inhibition by double dilution method; format: functional; how it was run: as §1
[42] = tested on: Cryptococcus neoformans; assay: Antifungal activity against Cryptococcus neoformans ATCC MYA-895 assessed as fungal growth inhibition by double dilution method; format: functional; how it was run: as §1
[43] = tested on: Pichia kudriavzevii; assay: Antifungal activity against Pichia kudriavzevii ATCC 6258 assessed as fungal growth inhibition by double dilution method; format: functional; how it was run: as §1

O=C(NNc1cccc(F)c1)c1ccccn1
MIC [1]: > 31.3 µg/mL | MIC [2]: 0.24 µg/mL (≈ 1.04 µM) | Activity [3]: Non-Toxic | Activity [4]: Non-Toxic | MIC [5]: 0.98 µg/mL (≈ 4.24 µM) | MIC [6]: > 31.3 µg/mL | MIC [7]: 0.24 µg/mL (≈ 1.04 µM) | MIC [8]: 1.95 µg/mL (≈ 8.43 µM) | MIC [9]: 1.95 µg/mL (≈ 8.43 µM) | MIC [10]: 0.98 µg/mL (≈ 4.24 µM) | MIC [11]: 0.49 µg/mL (≈ 2.12 µM) | MIC [12]: ≤ 0.06 µg/mL | MIC [13]: 0.24 µg/mL (≈ 1.04 µM) | MIC [14]: 7.8 µg/mL (≈ 33.7 µM) | MIC [15]: 1.95 µg/mL (≈ 8.43 µM) | MIC [16]: 1.95 µg/mL (≈ 8.43 µM) | MIC [17]: 1.95 µg/mL (≈ 8.43 µM) | MIC [18]: 1.95 µg/mL (≈ 8.43 µM) | MIC [19]: 0.49 µg/mL (≈ 2.12 µM) | MIC [20]: 0.98 µg/mL (≈ 4.24 µM) | MIC [21]: 0.98 µg/mL (≈ 4.24 µM) | MIC [22]: 0.49 µg/mL (≈ 2.12 µM) | MIC [23]: ≤ 0.06 µg/mL | MIC [24]: 0.98 µg/mL (≈ 4.24 µM) | MIC [25]: 0.12 µg/mL (≈ 0.519 µM) | Activity [26]: Active | MIC [27]: 1.95 µg/mL (≈ 8.43 µM) | MIC [28]: 1.95 µg/mL (≈ 8.43 µM) | MIC [29]: 0.24 µg/mL (≈ 1.04 µM) | MIC [30]: 0.49 µg/mL (≈ 2.12 µM) | MIC [31]: 0.98 µg/mL (≈ 4.24 µM) | MIC [32]: > 31.3 µg/mL | MIC [33]: 0.24 µg/mL (≈ 1.04 µM) | MIC [34]: 1.95 µg/mL (≈ 8.43 µM) | MIC [35]: 0.49 µg/mL (≈ 2.12 µM) | MIC [36]: 0.49 µg/mL (≈ 2.12 µM) | MIC [37]: 0.49 µg/mL (≈ 2.12 µM) | MIC [38]: 0.12 µg/mL (≈ 0.519 µM) | MIC [39]: 0.49 µg/mL (≈ 2.12 µM) | Activity [40]: Non-Toxic | MIC [41]: 0.98 µg/mL (≈ 4.24 µM) | MIC [42]: 0.12 µg/mL (≈ 0.519 µM) | MIC [43]: 0.24 µg/mL (≈ 1.04 µM)
